Measured values as given in ChEMBL document CHEMBL1146885, “Antitumor agents. 254. Synthesis and biological evaluation of novel neo-tanshinlactone analogues as potent anti-breast cancer agents” (2006).
≈ marks a conversion by molar mass, not a printed value.

Tests used:
Assay type in all cases: functional
Details in all cases: read-out: ED50 (the source's name)
[1] = system: A-431; assay: Cytotoxicity against human A431 cells
Summary of the method: (§1)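 SRB growth-inhibition assay. Cells grown in RPMI-1640 with 25 mM HEPES, 0.25% sodium bicarbonate, 10% FBS and 100 µg/mL kanamycin. Freshly trypsinized cells seeded at 1500-7500 per well, with compound added from DMSO-diluted stock. After 3 days, attached cells fixed with cold 50% TCA, stained with 0.4% SRB, dye solubilized, A562 read. ED50 = concentration reducing growth 50%, mean of ≥3 independent determinations.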

[2] = system: SK-BR-3; assay: Cytotoxicity against human SK-BR-3 cells expressing HER2 and lacking ER; summary of the method: as §1
[3] = system: KB; assay: Cytotoxicity against human KB cells; summary of the method: as §1
[4] = system: ZR-75-1; assay: Cytotoxicity against human ZR-75-1 cells expressing ER; summary of the method: as §1
[5] = system: SW-620; assay: Cytotoxicity against human SW620 cells; summary of the method: as §1
[6] = system: Hs-578T; assay: Cytotoxicity against human HS 587-T cells lacking ER; summary of the method: as §1
[7] = system: MCF7; assay: Cytotoxicity against human MCF7 cells expressing ER; summary of the method: as §1
[8] = system: MDA-MB-231; assay: Cytotoxicity against human MDA-MB-231 cells lacking ER; summary of the method: as §1

Structure (SMILES) | EC50 [1] [µg/mL] | EC50 [2] [µg/mL] | EC50 [3] [µg/mL] | EC50 [4] [µg/mL] | EC50 [5] [µg/mL] | EC50 [6] [µg/mL] | EC50 [7] [µg/mL] | EC50 [8] [µg/mL]
Cc1cccc2c1ccc1c3occ(C)c3c(=O)oc21 | > 10 | 0.18 (≈ 0.681 µM) | > 10 | 0.25 (≈ 0.946 µM) | > 10 | 16 (≈ 60.5 µM) | 0.6 (≈ 2.27 µM) | 10 (≈ 37.8 µM)
Cc1cccc2c1ccc1c3occc3c(=O)oc21 | 8.3 (≈ 33.2 µM) | 8.5 (≈ 34 µM) | > 10 | > 10 | > 10 | – | 5.5 (≈ 22 µM) | –
Cc1coc2c1c(=O)oc1c3ccccc3ccc21 | – | – | – | 4 (≈ 16 µM) | – | 7.5 (≈ 30 µM) | 4 (≈ 16 µM) | 10.3 (≈ 41.2 µM)
COc1cc2c3occc3c(=O)oc2c2ccccc12 | 9.5 (≈ 35.7 µM) | 4 (≈ 15 µM) | 9.5 (≈ 35.7 µM) | 8.5 (≈ 31.9 µM) | 4 (≈ 15 µM) | – | 3.4 (≈ 12.8 µM) | –
CC/C(=C(\c1ccccc1)c1ccc(OCCN(C)C)cc1)c1ccccc1 [TAMOXIFEN] | 7 (≈ 18.8 µM) | 5 (≈ 13.5 µM) | 9 (≈ 24.2 µM) | 3.6 (≈ 9.69 µM) | 4 (≈ 10.8 µM) | 7 (≈ 18.8 µM) | 5 (≈ 13.5 µM) | 8.5 (≈ 22.9 µM)
CCc1cccc2c1ccc1c3occc3c(=O)oc21 | – | – | – | – | – | – | > 10 | > 10
O=c1oc2c(ccc3ccccc32)c2c1C(O)CO2 (stereo not drawn) | – | – | – | – | – | – | 12.5 (≈ 49.2 µM) | –
COc1cc2c3occ(C)c3c(=O)oc2c2ccccc12 | 9.5 (≈ 33.9 µM) | 8.6 (≈ 30.7 µM) | > 10 | > 10 | 9 (≈ 32.1 µM) | – | 5 (≈ 17.8 µM) | –
Cc1coc2c1c(=O)oc1c3ccccc3c(Cl)cc21 | 8 (≈ 28.1 µM) | 4.5 (≈ 15.8 µM) | > 10 | 8.6 (≈ 30.2 µM) | > 10 | – | 5 (≈ 17.6 µM) | –
O=c1oc2c3ccccc3c(Cl)cc2c2occc12 | > 10 | > 10 | > 10 | > 10 | > 10 | – | 7 (≈ 25.9 µM) | –
O=c1oc2c3ccccc3ccc2c2occc12 | – | – | – | – | – | – | > 20 | 10.5 (≈ 44.4 µM)
CCc1cccc2c1ccc1c3occ(C)c3c(=O)oc21 | > 10 | 0.1 (≈ 0.359 µM) | > 10 | 0.18 (≈ 0.647 µM) | > 10 | 10 (≈ 35.9 µM) | 0.45 (≈ 1.62 µM) | 13.5 (≈ 48.5 µM)
